{"data": "Experimental data collected from several papers", "target": "Alpha-2A adrenergic receptor (ADRA2A, Homo sapiens, UniProt P08913)", "tested at": "10 µM", "One construct used (P08913 1-465)": "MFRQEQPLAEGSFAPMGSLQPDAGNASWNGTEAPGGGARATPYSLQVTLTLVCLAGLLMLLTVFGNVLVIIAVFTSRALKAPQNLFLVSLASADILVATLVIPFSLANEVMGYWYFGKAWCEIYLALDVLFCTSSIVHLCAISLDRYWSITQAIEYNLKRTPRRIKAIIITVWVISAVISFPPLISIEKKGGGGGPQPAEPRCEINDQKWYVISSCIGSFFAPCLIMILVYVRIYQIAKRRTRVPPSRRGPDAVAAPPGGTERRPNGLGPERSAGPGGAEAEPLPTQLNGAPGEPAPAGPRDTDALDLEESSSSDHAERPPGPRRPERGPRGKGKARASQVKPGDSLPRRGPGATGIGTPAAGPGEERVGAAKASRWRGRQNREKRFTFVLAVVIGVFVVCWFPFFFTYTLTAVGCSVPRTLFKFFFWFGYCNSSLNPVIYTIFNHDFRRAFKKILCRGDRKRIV", "note": "Protocols differ between the studies behind these lines."}
{"Structure (SMILES)": "O=C1c2ccccc2C(=O)N1CC#Cc1ccc2c(c1)C=C([N+](=O)[O-])C(C(F)(F)F)O2 (centres unmarked)", "observed": "ligand displacement", "method": "radioligand", "inhibition [%]": 88}
{"Structure (SMILES)": "Cc1cc(-c2nc(CN3CCNCC3)no2)cc2c1C(=O)N(Cc1ccc(OC(F)(F)F)cc1)C2", "observed": "ligand displacement", "method": "radioligand", "inhibition [%]": 41}
{"Structure (SMILES)": "CCCNc1nc2ccccc2n1Cc1ccc(Cl)cc1", "observed": "ligand displacement", "inhibition [%]": 90.2}
{"Structure (SMILES)": "COc1cc(NC(C)=O)c(Cl)cc1C(=O)Nc1nccs1", "observed": "cell-free assay", "inhibition [%]": -7}
{"Structure (SMILES)": "CC(=O)C1=C(C)N(c2cccc(C(F)(F)F)c2)C(=O)N[C@H]1c1ccc(C#N)nc1", "observed": "ligand displacement", "inhibition [%]": -8.89}
{"Structure (SMILES)": "CCN(Cc1ccccc1C(F)(F)F)C(=O)C1CCN(S(=O)(=O)c2ccc3[nH]ncc3c2)CC1", "observed": "ligand displacement", "method": "radioligand", "inhibition [%]": 37}
{"Structure (SMILES)": "CN([C@@H]1CCc2c(CC(=O)O)c3ccccc3n2C1)S(=O)(=O)c1ccc(F)cc1", "observed": "ligand displacement", "inhibition [%]": -3.89}
{"Structure (SMILES)": "N#Cc1cc(Cn2c(N3CCCC3)nc3ccccc32)ccc1F", "observed": "ligand displacement", "inhibition [%]": 31.6}
{"Structure (SMILES)": "CCN(CC)c1ccc(C2Nc3ccc(C(=O)c4ccccc4)cc3NC3=C2C(=O)CC(C)(C)C3)cc1 (centres unmarked)", "observed": "ligand displacement", "method": "radioligand", "inhibition [%]": 5}
{"Structure (SMILES)": "O=C(c1ccc(Cl)cc1)N(Cc1ccccc1)C1CCCCC1", "observed": "cell-free assay", "inhibition [%]": 4}
{"Structure (SMILES)": "Ic1cccc2cnccc12", "observed": "ligand displacement", "method": "radioligand", "inhibition [%]": 13}
